Source: BindingDB's records for doi:10.1021/acs.jmedchem.5b00686 (University of Hawaii At Hilo, 2015)

Biological target: Signal transducer and activator of transcription 3 (Homo sapiens, UniProt P40763)
Test: Inhibition of Stat3 dimer DNA binding activity in human U373MG cells nuclear extract after 1.5 hrs by EMSA using radiolabeled probe hSIE
Procedure, shortened: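 Sub-confluent U251MG or U373MG cells treated with compound (5 μM for 0–24 h, or 0–5 μM for 1.5 h). Stat3:DNA bands scanned, quantified and plotted against concentration to derive IC50. Controls were 0.025% DMSO.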

Signal transducer and activator of transcription 3, sequence (P40763 whole entry): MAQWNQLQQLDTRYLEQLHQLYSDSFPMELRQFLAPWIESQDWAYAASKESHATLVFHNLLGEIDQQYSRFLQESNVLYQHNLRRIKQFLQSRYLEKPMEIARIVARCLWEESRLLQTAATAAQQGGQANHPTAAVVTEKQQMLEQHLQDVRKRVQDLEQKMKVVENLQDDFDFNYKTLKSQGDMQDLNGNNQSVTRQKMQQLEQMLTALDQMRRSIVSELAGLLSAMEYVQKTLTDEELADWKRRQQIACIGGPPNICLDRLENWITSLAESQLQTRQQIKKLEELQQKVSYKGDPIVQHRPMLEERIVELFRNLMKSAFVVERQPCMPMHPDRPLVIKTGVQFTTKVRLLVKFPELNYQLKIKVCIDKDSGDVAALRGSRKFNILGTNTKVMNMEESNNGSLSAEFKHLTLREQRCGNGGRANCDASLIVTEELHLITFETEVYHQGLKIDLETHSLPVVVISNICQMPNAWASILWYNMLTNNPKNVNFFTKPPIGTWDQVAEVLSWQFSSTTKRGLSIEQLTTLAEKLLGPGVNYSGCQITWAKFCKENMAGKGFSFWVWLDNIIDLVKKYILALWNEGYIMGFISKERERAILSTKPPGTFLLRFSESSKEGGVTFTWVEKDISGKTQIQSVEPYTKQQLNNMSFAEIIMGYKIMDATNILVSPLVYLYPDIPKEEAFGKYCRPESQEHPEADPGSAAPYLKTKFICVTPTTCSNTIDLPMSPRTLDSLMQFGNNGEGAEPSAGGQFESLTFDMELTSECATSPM

| SMILES | IC50 |
| --- | --- |
| C/C=C(\C)C(=O)OCC1=C2/C(=C\[C@@]3(C)CC[C@](O)(O3)[C@H](C)C[C@@H]2O)OC1=O | 2.4 µM |
| C/C=C(\C)C(=O)O[C@H]1C[C@@H](C)[C@]2(OC)CC[C@](C)(/C=C3/OC(=O)C(COC(C)=O)=C31)O2 [Vernolide-B] | 4.1 µM |
